# Screening data from PubChem BioAssay.
# In the library only some 3% were active in any assay of this set; here they are far more common.
# S100A4 MyoIIA – inhibitors of S100A4-myosin IIA peptide binding, primary screen, biochemical, fluorescence polarization, TAMRA-MyoIIA peptide; Protein S100-A4 (Homo sapiens), P26447; inhibition, % at 10.7 µM; 360,000 tested, 0.14% active;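 active = mean inhibition of at least 70% across replicates, with every replicate also reaching that level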
# Target sequence (P26447 whole entry, looked up): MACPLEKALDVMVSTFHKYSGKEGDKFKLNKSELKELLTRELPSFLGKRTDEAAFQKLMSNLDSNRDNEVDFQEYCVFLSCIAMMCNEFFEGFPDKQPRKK
#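 System – human S100A4 monomer protein, biochemical binding assay · Buffer or medium – Calcium-containing HEPES buffer, pH 7.2 · Timing – 5 min between mix addition and reading · Also added – TAMRA-labelled myosin IIA heavy-chain peptide probe, 5 nM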
# PGC1a acetyl inh – inhibitors of PGC1a acetylation signal, primary screen, cell-based, U2OS, AlphaScreen, inhibitor mode; inhibition, % at 15.6 µM; AID 651687, 2012; AlphaScreen anti-acetyl-lysine; with virally co-expressed GCN5 acetyltransferase; 350,000 tested, 0.17% active;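 active = every replicate shows inhibition of at least 40%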
# SIRT5 block – SIRT5 desuccinylase inhibitors, primary screen, biochemical, fluorescence imaging, single point, set 5; NAD-dependent protein deacylase sirtuin-5, mitochondrial (Homo sapiens), Q9NXA8; Purified SirT5, succinyl-peptide AMC, trypsin-coupled fluorescence; 330,000 tested, 1.1% active; inhibition, % at 15 µM; in the data active = inhibition above about 15%
# Target sequence (Q9NXA8 whole entry, looked up): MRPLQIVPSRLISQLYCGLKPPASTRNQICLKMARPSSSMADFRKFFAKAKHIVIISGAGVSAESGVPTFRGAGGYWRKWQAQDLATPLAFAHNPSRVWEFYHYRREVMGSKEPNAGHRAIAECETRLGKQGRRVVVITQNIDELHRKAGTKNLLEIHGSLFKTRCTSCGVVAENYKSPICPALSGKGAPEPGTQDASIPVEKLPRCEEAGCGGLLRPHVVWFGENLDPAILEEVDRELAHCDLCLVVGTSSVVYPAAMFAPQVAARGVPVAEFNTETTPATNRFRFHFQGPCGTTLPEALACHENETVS
# Cneo AK release – Cryptococcus neoformans cell lysis inducers, primary screen, AK release luminescence, single concentration; C. neoformans lysis, adenylate kinase release luminescence, 4 h; normalised: neutral wells 0, clomiphene wells 100; lysis activity, % at 15 µM; 360,000 tested, 0.2% active; AID 651654, 2012;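 active = mean lysis activity across replicates of at least 80%, whatever share of replicates individually reach that level; inactive = mean lysis activity below 80%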
#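 Test system: log-phase Cryptococcus neoformans yeast cells. Input: 5 × 10^6 yeast cells/mL. Medium: fresh YPD growth medium. Doses: single dose. Incubation: static 4 h at 37 °C with compound, 1 h detection. Measured by: luminescent adenylate kinase detection reagent. Read-out: signal increase indicating cell lysis. Benchmarks: Clomiphene.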
# rRNA inh HTS – reduced GFP signal of wild-type E. coli, primary screen, bacterial rRNA inhibitor project, GFP/RFP fluorescence, OD600, single point. E. coli WT GFP vs humanized-ribosome RFP mutants, 24 h; stronger effect = lower value; DMSO median 0, no signal -100. GFP signal change (wild-type ribosome), % (test concentration not listed). 350,000 tested, 1.6% active. AID 720706, 2013;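 active = significant combined selectivity score with lowered wild-type GFP, culture density cut under 30%, mutant RFP and density less affected; inactive = any of these conditions unmet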
# C2C12 statin – suppressors of statin myotoxicity in C2C12 myotubes, primary screen, cell-based, single point, plate reader. 330,000 tested, 0.78% active. rescue of ATP level, % at 7.49 µM. C2C12 myotubes + simvastatin, ATP luminescence, 48 h; scaled: DMSO 0, geranylgeraniol control 100;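 active = mean ATP rescue above about 67%, or every replicate alone reaching that limit, limit read from the data, passing the limit was not always enough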;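 note: myotubes were challenged with 10 µM simvastatin during compound exposure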
# Numbers stand for hits; - = inactive; . = no result shown.
SMILES,S100A4 MyoIIA,PGC1a acetyl inh,SIRT5 block,Cneo AK release,rRNA inh HTS,C2C12 statin
C[C@H](CO)N1C[C@H](C)[C@H](CN(C)S(C)(=O)=O)OCCCC[C@H](C)Oc2ccc(NS(=O)(=O)c3cccs3)cc2C1=O,-,-,-,-,-,.
CC(C)NC(=O)NNC(=O)c1nn(-c2ccc(F)cc2)ccc1=O,-,.,22.2,.,-,.
CC(C)(C)c1ccc(-n2nc(C#N)c(Cl)cc2=O)cc1,-,82.0,-,.,-,.
C[C@@H]1CN([C@H](C)CO)C(=O)c2cccc(NS(=O)(=O)c3cn(C)cn3)c2O[C@@H]1CN(C)C(=O)Nc1cccc2ccccc12,-,-,-,-,-,-
COc1cccc(/C=N/Nc2nc3ccccc3[nH]2)c1OC,-,.,-,.,-25,.
N#C/C(=C\c1c[nH]c2ccccc12)C(=O)NCC1CCCO1 (stereo not drawn),-,.,-,.,-,.
C[C@H](CO)N1C[C@H](C)[C@H](CN(C)C(=O)C2CCCCC2)Oc2cc(C#CC3CC3)ccc2S1(=O)=O,.,-,.,.,-,-
C=CCN(c1ccccc1OC)S(=O)(=O)c1cccc(C(=O)OC2CCOC2=O)c1 (stereo not drawn),-,-,.,-,-,114
O=C(C[C@H]1C[C@H]2c3cc(NC(=O)c4ccc5c(c4)OCO5)ccc3O[C@H]2[C@@H](CO)O1)NCc1ccccn1,-,-,-,-,-,-
COc1cccc(CNC(=O)C[C@H]2CC[C@@H]3[C@@H](COc4ccc(NC(=O)c5cccs5)cc4C(=O)N3C)O2)c1,-,-,25,-,-,-
C=CCOc1ccc(Br)cc1/C=C1\NC(=S)N(C(C)=O)C1=O,-,-,-,-,-31.8,-
CCCCCCOc1ccc(N2C(=O)CC(NCc3ccc(S(N)(=O)=O)cc3)C2=O)cc1 (stereo not drawn),-,-,-,-,-,.
O=S(=O)(Nc1ccc(-n2cnnn2)cc1)c1ccccc1F,-,-,-,-,-,-
C[C@H]1CN(C)C(=O)c2cccnc2O[C@H]1CN(C)S(C)(=O)=O,.,.,.,.,-,.
CN1[C@H](C(=O)NC2CCCC2)[C@@H](CO)[C@@H]2Cn3c(ccc(/C=C/c4ccccc4)c3=O)[C@@H]21,-,-,-,.,-,.
C[C@H]1CCCCO[C@@H](CN(C)C(=O)NC2CCCCC2)[C@@H](C)CN([C@@H](C)CO)C(=O)c2cc(NC(=O)CCC(F)(F)F)ccc2O1,-,.,-,-,-,-
COC(=O)C(NC(=O)c1ccccc1)=C(C)C,.,-,.,-,.,93.6
COCC(=O)N1C[C@H](C)[C@H](OC)CN(C)C(=O)c2cc(NC(=O)c3cnccn3)ccc2OC[C@H]1C,-,-,-,-,-,-
CC(NC(=O)c1ccncc1)C(c1cccs1)N1CCOCC1 (stereo not drawn),-,-,20,-,-,-
Cc1noc(C)c1NC(=O)Nc1cccc2c1O[C@H](CN(C)Cc1ccc(-c3ccccc3)cc1)[C@@H](C)CN([C@H](C)CO)C2=O,-,-,-,-,-,78
CN(C=O)c1ccc(CSc2ccccc2)cc1,-,-,36,-,-29,-
CCN(CC)c1ccc(C(=S)NC2CCCCC2)cc1,-,-,-,-,-20.6,.
O=C(COC(=O)c1nc(Cl)ccc1Cl)Nc1ccccc1OC(F)F,-,-,-,-,-19,-
O=C(Nc1cccnc1)c1cc(Br)c(Br)s1,-,.,-,-,-,-
C[C@@H]1CCCCO[C@@H](CN(C)S(C)(=O)=O)[C@@H](C)CN([C@H](C)CO)C(=O)c2cc(NC(=O)Nc3cccc4ccccc34)ccc2O1,-,-,-,-,-,.
COc1ccccc1NC(=O)CNc1ccc(F)c(Cl)c1,-,.,31.0,.,-,.
Cc1cc(Cl)ccc1OCC(=O)Nc1ccccc1C(=O)N1CCOCC1,-,.,-,-,-,-
COc1ccc(S(=O)(=O)N(C)C[C@@H]2OCCCC[C@@H](C)Oc3ccc(NC(=O)Nc4ccc(C(F)(F)F)cc4)cc3C(=O)N([C@@H](C)CO)C[C@@H]2C)cc1,-,-,28,-,-,-
O=C(NCc1nc(-c2ccc(C(F)(F)F)cc2)no1)Nc1cc(Cl)cc(Cl)c1,-,-,-,.,-47,-
